Results collected from several papers.
Protocols differ between the studies behind these lines.
Cell line: Vero
Effect on: cell growth or viability

O=[N+]([O-])c1ccc(/C(O)=C/C(=S)S)cc1  IC50 (MTT; 48 h): 255 µg/mL
Nc1c(-c2ccc([N+](=O)[O-])cc2)nc2ccccn12  IC50 (MTT; 48 h): 74 µM
C#Cc1cccc(Nc2ncnc3cc(OCCOC)c(OCCOC)cc23)c1  IC50 (MTT): > 30 µM
COc1ccc(CCNCc2c(N)nc(N)nc2-c2ccccc2)cc1  IC50 (SRB): > 100 µM
CC(C)(C)Nc1c(-c2ccccc2N)nc2cnccn12  IC50 (MTT; 48 h): 85 µM
Oc1ncnc2cc(Nc3nc(-c4ccc(Cl)cc4)cs3)ccc12  IC50 (MTT): > 50 µM
Cc1[nH]c(=O)c(CNC(=O)c2ccc(F)nc2)c2c1CCCC2  IC50 (MTT; 72 h): > 50 µg/mL
NC1=NN(c2ccccc2)C(=O)C1=NNc1ccc(N=Nc2ccccc2)cc1  IC50: 44.6 µM
Nc1ccc(-c2nc3ccccn3c2N)cc1  IC50 (MTT; 48 h): 88 µM
Nc1nc(N)c(CNCCc2ccc(Cl)cc2)c(C2CCCCC2)n1  IC50 (SRB): 23 µM
Cc1ccc(C)n1-c1ccc(-c2nnc(S)s2)cc1  IC50 (MTT; 72 h): 221 µM
O=[N+]([O-])c1ccc(-c2csc(Nc3ccc4c(O)ncnc4c3)n2)cc1  IC50 (MTT): > 50 µM
Nc1ccccc1-c1nc2cnccn2c1N  IC50 (MTT; 48 h): 78 µM
Oc1ncnc2cc(Nc3nc(-c4ccccc4)cs3)ccc12  IC50 (MTT): > 50 µM
Cc1ccc(C)n1-c1ccc(-c2nnc(-c3ccccc3Cl)[nH]2)cc1  IC50 (MTT; 72 h): 222 µM
Cc1[nH]c(=O)c(CNC(=O)c2ccc([N+](=O)[O-])o2)c2c1CCCC2  IC50 (MTT; 72 h): > 50 µg/mL
Nc1nc(N)c(CNCCc2cccc(Cl)c2)c(C2CCCCC2)n1  IC50 (SRB): 23 µM
N#Cc1nn(-c2ccc(N=Nc3ccccc3)cc2)c(=S)n(-c2ccccc2)c1=O  IC50: 42.3 µM
COc1cccc(CCNCc2c(N)nc(N)nc2-c2ccccc2)c1  IC50 (SRB): > 100 µM
Oc1ncnc2cc(Nc3nc(-c4ccc(Br)cc4)cs3)ccc12  IC50 (MTT): > 50 µM
COc1ccc(CCNCc2c(N)nc(N)nc2C2CCCCC2)cc1  IC50 (SRB): 21 µM
N=C1C(Cl)=C(N)C(=O)c2[nH]cc(C(O)CO)c21 (centres unmarked)  IC50 (MTT; 72 h): 14 µM
NNC(=O)c1ccncc1  IC50 (MTT; 72 h): > 450 µM
O=[N+]([O-])c1ccc(-c2nc3ccccn3c2NC2CCCCC2)cc1  IC50 (MTT; 48 h): 85 µM
COc1cccc(CCNCc2c(N)nc(N)nc2C2CCCCC2)c1  IC50 (SRB): 23 µM
CN(C)c1ccc(-c2nc3cnccn3c2NC(C)(C)C)cc1  IC50 (MTT; 48 h): > 100 µM
Oc1ncnc2cc(Nc3nc(-c4ccc(C(F)(F)F)cc4)cs3)ccc12  IC50 (MTT): > 50 µM
CN(C)c1ccc(-c2nc3cnccn3c2N)cc1  IC50 (MTT; 48 h): 91 µM
Nc1nc(N)c(CNCCc2ccccc2F)c(C2CCCCC2)n1  IC50 (SRB): 22 µM
Cc1ccc(C)n1-c1ccc(-c2nnc(-c3c(Cl)cccc3Cl)[nH]2)cc1  IC50 (MTT; 72 h): 229 µM
Nc1nc(N)c(CNCCc2ccc(Cl)cc2Cl)c(C2CCCCC2)n1  IC50 (SRB): 16 µM
CC(C)(C)Nc1c(-c2ccccc2[N+](=O)[O-])nc2cnccn12  IC50 (MTT; 48 h): > 100 µM
